Activity calls are given as the source filed them. The rule behind the calls is not given here.
Assays:
Staphylococcus aureus [1] = assay: Ratio of MBC to MIC against methicillin-susceptible Staphylococcus aureus ATCC 25923; format: functional
Procedure, shortened: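 For MBC, 5 μL from each well was spotted on agar and incubated overnight; MBC is the lowest concentration with no visible growth. Ratio taken as MBC over MIC.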

Staphylococcus aureus [2] = assay: Bacteriostatic activity against methicillin-susceptible Staphylococcus aureus ATCC 25923 assessed as reduction in glucose metabolism measured at 0.5 hr interval for 15 hrs by phenol red based microplate reader assay; format: functional, organism-based
Procedure, shortened: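 Glucose acidification: an OD600 1.0 suspension of S. aureus […] in HBSS was mixed with phenol red (70 μM stock) and test agent added from a 2 mM stock. Controls were DMSO vehicle and water. OD560 was read every 0.5 h for 15 h at 37 °C.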

Compound: CCCCCCCCSSc1ccccn1
- Ratio (Staphylococcus aureus [1]): >4
- Activity (Staphylococcus aureus [2]): Active
